# Assay results of several laboratories.
# Target: Serine/threonine-protein kinase PAK 6 (PAK6, Homo sapiens, UniProt Q9NQU5)
SMILES,effect on,mode,technique,tested at,quantity,value
O=C1CCc2cc(Nc3cc(OC4CCOCC4)c([N+](=O)[O-])cc3Cl)ccc2N1,cell-free assay,,competition with immobilised ligand,1 µM,remaining binding,86%
COc1cc(Nc2cnc(C#N)c(O[C@H](C)CN(C)C)n2)ncc1-c1cnn(C)c1,enzyme activity,inhibitor,radiometric,10 µM,remaining activity,43%
CCS(=O)(=O)c1cc2cc(C[C@@](O)(CC(C)(C)c3ccc(F)cc3C(N)=O)C(F)(F)F)[nH]c2cn1,cell-free assay,,competition with immobilised ligand,1 µM,remaining binding,77%
COc1cc(/C=C/C(=O)CC(=O)/C=C/c2ccc(O)c(OC)c2)ccc1O,enzyme activity,inhibitor,,1 µM,activity vs control,82%
CCCOc1ccc([C@@H]2[C@@H](C(=O)O)[C@H](c3ccc4c(c3)OCO4)CN2CC(=O)Nc2c(CC)cccc2CC)cc1,cell-free assay,,competition with immobilised ligand,1 µM,remaining binding,83%
CCCOc1ccc(OC)c(F)c1C(=O)c1ccc(C(=O)N[C@@H]2CNC[C@H]2NC(=O)c2ccc3[nH]ncc3c2)cc1,enzyme activity,inhibitor,,10 µM,remaining activity,68%
COc1cc2ncnc(Nc3ccc(Oc4ccccc4)cc3C)c2cc1OC,enzyme activity,inhibitor,,1 µM,inhibition,3%
CNC(=O)c1cc(Oc2ccc(NC(=O)Nc3ccc(Cl)c(C(F)(F)F)c3)cc2)ccn1,enzyme activity,inhibitor,,0.3 µM,inhibition,-33%
CC(C)(C)c1nc(-c2cccc(NS(=O)(=O)c3c(F)cccc3F)c2F)c(-c2ccnc(N)n2)s1,enzyme activity,inhibitor,radiometric,1 µM,remaining activity,79%
N#CCCc1ccc2c(c1)-c1[nH]c3ccc([N+](=O)[O-])cc3c1CC(=O)N2,cell-free assay,,,0.5 µM,remaining signal,104%
O=C(NCc1ncc(C(F)(F)F)cc1Cl)c1ccc2c(c1)C1(CCS(=O)(=O)CC1)[C@@H](C1CC1)N2S(=O)(=O)c1ccc(F)cc1,cell-free assay,,competition with immobilised ligand,1 µM,remaining binding,100%
CC(C)(C)C(=O)c1sc(NC2CCCCC2)nc1N,enzyme activity,inhibitor,,10 µM,remaining activity,98%
Cc1sc(C(=O)NC2COC2)cc1-n1cc(NC(=O)Nc2c(F)cccc2Cl)cn1,enzyme activity,inhibitor,,10 µM,remaining activity,99.9%
Cc1cc(NC(=O)c2cccc3cc(-c4cccc5[nH]nc(N)c45)ccc23)ccc1F,enzyme activity,inhibitor,,0.1 µM,activity vs control,104%
CCN(CC)CCNC(=O)c1c(C)[nH]c(/C=C2\C(=O)Nc3ccc(F)cc32)c1C,enzyme activity,inhibitor,,10 µM,inhibition,29%
Cc1ccc(NC(=O)c2ccc(CN3CCN(C)CC3)cc2)cc1Nc1nc(-c2cccnc2)cs1,cell-free assay,,,0.5 µM,remaining signal,101%
N[C@H]1CCN(c2nccc(-c3cnn4ncccc34)n2)C1,binding,,,1 µM,remaining binding,87%
CCc1ccccc1C(=O)Nc1n[nH]c2c(C)c(F)c(C3C(C#N)=C(C)N(C)C(C)=C3C#N)cc12,cell-free assay,,competition with immobilised ligand,1 µM,remaining binding,93%
O=C1NC(=O)c2cc(Nc3ccc(F)cc3)c(Nc3ccc(F)cc3)cc21,cell-free assay,,,0.5 µM,remaining signal,106%
CC(C)(O)c1cncc(-c2nc3ccc(F)cc3n2C2CC2)c1,cell-free assay,,competition with immobilised ligand,1 µM,remaining binding,100%
Cn1c(=O)n(-c2ccc(C(C)(C)C#N)cc2)c2c3cc(-c4cnc5ccccc5c4)ccc3ncc21,enzyme activity,inhibitor,,10 µM,remaining activity,105%
Nc1nc(Nc2ccccc2)sc1C(=O)c1c(F)cccc1F,enzyme activity,inhibitor,,10 µM,remaining activity,87%
Cc1ccc(C(=O)Nc2ccc(CN3CCN(C)CC3)c(C(F)(F)F)c2)cc1C#Cc1cnc2cccnn12,enzyme activity,inhibitor,,23.5 nM,remaining activity,84%
COc1cc(Cl)c(C(=O)N[C@@H](CN[C@H]2CC[C@@H](N)CC2)Cc2ccc(C#N)cc2)cc1-c1ccc(CN[C@H](C)c2ccc(C)cc2)o1,enzyme activity,inhibitor,,1 µM,remaining activity,95%
CC(=O)N1CCC(c2ccc(C(=O)NC3=NCCN3)cc2C(F)(F)F)CC1,cell-free assay,,competition with immobilised ligand,1 µM,remaining binding,100%
FC(F)c1nc2ccccc2n1-c1nc(N2CCOCC2)nc(N2CCOCC2)n1,enzyme activity,inhibitor,,10 µM,remaining activity,93%
O=C(O)[C@@H]1[C@@H](Cn2nnc3ccccc3c2=O)CC[C@H]1C(=O)c1ccc(OCCC2CCOCC2)cc1,cell-free assay,,competition with immobilised ligand,1 µM,remaining binding,99%
FC(F)(F)Oc1cccc(-c2cnc3ccc(-c4ccncc4)nn23)c1,enzyme activity,inhibitor,radiometric,1 µM,activity vs control,97%
Nc1ncnc2occ(-c3ccc(NC(=O)Nc4cc(C(F)(F)F)ccc4F)cc3)c12,cell-free assay,inhibitor,,20 µM,remaining signal,53%
